# Activity calls are given as the source filed them. The rule behind the calls is not given here.
# Key:
# Aphis gossypii [1] = experiment: Insecticidal activity against Aphis gossypii (cotton aphid) infested one week old Crookneck squash plants assessed as insect mortality measured after 3 days post compound application under green house conditions; type: functional; settings: for LC50: Aphis gossypii, 72 h
# Heliothis virescens [2] = experiment: Insecticidal activity against Heliothis virescens (tobacco budworm) second-instar larvae infested on 400 ppm compound pre-treated cotton cotyledon disk assessed as insect mortality measured 5 days post compound treatment under green house conditions; type: functional
# Spodoptera exigua [3] = experiment: Insecticidal activity against Spodoptera exigua second-instar larvae feeded on 400 ppm compound treated lepidopteran diet assessed as insect mortality measured 5 days post compound treatment under green house conditions; type: functional; settings: at 400 ppm
# Spodoptera exigua [4] = experiment: Insecticidal activity against Spodoptera exigua second-instar larvae feeded on compound treated lepidopteran diet assessed as insect mortality measured 5 days post compound treatment under green house conditions; type: functional; settings: Spodoptera exigua, 120 h
# Trichoplusia ni [5] = experiment: Insecticidal activity against Trichoplusia ni (cabbage looper) second-instar larvae infested on compound pre-treated cabbage leaf disk assessed as insect mortality measured 5 days post compound treatment under green house conditions; type: functional; settings: Trichoplusia ni, foliar
# Method in brief: (§1)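 Leaf disks treated, air-dried and placed singly in cups. Cotton cotyledon disks each get one second-instar tobacco budworm larva; cabbage leaf disks each get one second-instar cabbage looper larva. Cups are capped and held in a growth chamber at 25 °C, 50-55% RH, 14 h light/10 h dark for 5 days.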
# Tetranychus urticae [6] = experiment: Insecticidal activity against female Tetranychus urticae (two-spotted spider mite) infested cotton leaf disks followed by 2.5 ppm compound spraying after oviposit assessed as insect mortality measured after 6 days post compound application under green house conditions; type: functional; settings: foliar, 144 h
# Myzus persicae = experiment: Insecticidal activity against Myzus persicae (green peach aphid) assessed as insect mortality at 50 ppm; type: functional
# Aphis gossypii [7] = experiment: Insecticidal activity against Aphis gossypii (cotton aphid) infested one week old Crookneck squash plants assessed as insect mortality at 50 ppm measured after 3 days post compound application under green house conditions; type: functional; settings: 72 h
# Bemisia tabaci [8] = system: Bemisia tabaci
# Trichoplusia ni [9] = experiment: Insecticidal activity against Trichoplusia ni (cabbage looper) second-instar larvae infested on 400 ppm compound pre-treated cabbage leaf disk assessed as insect mortality measured 5 days post compound treatment under green house conditions; type: functional; settings: at 400 ppm
# Tetranychus urticae [10] = experiment: Insecticidal activity against female Tetranychus urticae (two-spotted spider mite) infested cotton leaf disks followed compound spraying after oviposit assessed as insect mortality measured after 6 days post compound application under green house conditions; type: functional; settings: for LC50: Tetranychus urticae, foliar, 144 h
# Heliothis virescens [11] = experiment: Insecticidal activity against Heliothis virescens (tobacco budworm) second-instar larvae infested on compound pre-treated cotton cotyledon disk assessed as insect mortality measured 5 days post compound treatment under green house conditions; type: functional; settings: for LC50: Heliothis virescens; method in brief: as §1
# Spodoptera exigua [12] = experiment: Insecticidal activity against Spodoptera exigua second-instar larvae feeded on 25 ppm compound treated lepidopteran diet assessed as insect mortality measured 5 days post compound treatment under green house conditions; type: functional
# Trichoplusia ni [13] = experiment: Insecticidal activity against Trichoplusia ni (cabbage looper) second-instar larvae infested on 25 ppm compound pre-treated cabbage leaf disk assessed as insect mortality measured 5 days post compound treatment under green house conditions; type: functional; method in brief: as §1
# Heliothis virescens [14] = experiment: Insecticidal activity against Heliothis virescens (tobacco budworm) second-instar larvae infested on 25 ppm compound pre-treated cotton cotyledon disk assessed as insect mortality measured 5 days post compound treatment under green house conditions; type: functional; method in brief: as §1
# Aphis gossypii [15] = system: Aphis gossypii
# Trichoplusia ni [16] = system: Trichoplusia ni
# Aphis gossypii [17] = experiment: Insecticidal activity against Aphis gossypii (cotton aphid) infested one week old Crookneck squash plants assessed as insect mortality at 5 ppm measured after 3 days post compound application under green house conditions; type: functional; settings: 72 h
# Bemisia tabaci [18] = experiment: Insecticidal activity against Bemisia tabaci (sweet potato whitefly) second-instar larvae infested five weeks old cotton plants followed by compound 250 ppm compound spraying after insect oviposit assessed as insect mortality measured 13 days post compound treatment under green house conditions; type: functional
SMILES,LC50 (Aphis gossypii [1]) [µg/mL],mortality (Heliothis virescens [2]) [%],mortality (Spodoptera exigua [3]) [%],LC50 (Spodoptera exigua [4]) [µg/mL],LC50 (Trichoplusia ni [5]) [µg/mL],mortality at 2.5 ppm (Tetranychus urticae [6]) [%],LC50 (Myzus persicae) [µg/mL],mortality at 50 ppm (Aphis gossypii [7]) [%],mortality (Bemisia tabaci [8]),mortality (Trichoplusia ni [9]) [%],LC50 (Tetranychus urticae [10]) [µg/mL],LC50 (Heliothis virescens [11]) [µg/mL],mortality (Spodoptera exigua [12]) [%],mortality (Trichoplusia ni [13]) [%],mortality (Heliothis virescens [14]) [%],also measured
Cc1cc(-c2ccc(OC(F)(F)F)cc2)sc1-c1nc(-c2c(F)cccc2Cl)nn1C,0.5,80,90,< 1.6,< 1.6,90,13.7,60,inactive,90,< 0.04,225,–,–,–,LC90 (Aphis gossypii [1]): 12.8 ppm; LC90 (Tetranychus urticae [10]): 0.151 ppm
Cc1cc(-c2ccc(F)c(Cl)c2)sc1-c1nc(-c2c(F)cccc2Cl)nn1C,9.28,90,80,–,–,60,55,–,inactive,90,–,–,0,60,0,mortality (Aphis gossypii [15]): inactive
Cc1c(Br)csc1-c1nc(-c2c(F)cccc2Cl)nn1C,0.7,–,–,–,–,–,0.8,–,–,–,0.29,–,–,–,–,–
Cc1cc(-c2ccc(Cl)cc2F)sc1-c1nc(-c2c(F)cccc2Cl)nn1C,4.93,90,70,–,–,90,91,< 50,inactive,90,–,–,0,40,20,–
Cc1cc(-c2cccc(OC(F)(F)C(F)Cl)c2)sc1-c1nc(-c2c(F)cccc2Cl)nn1C (stereo unspecified),–,90,60,23.1,< 1.6,90,75,90,inactive,–,–,4.38,–,–,–,mortality (Trichoplusia ni [16]): inactive; LC90 (Heliothis virescens [11]): 151 ppm; mortality at 5 ppm (Aphis gossypii [17]): 91%
Cc1cc(-c2ccc(F)c(F)c2)sc1-c1nc(-c2c(F)cccc2Cl)nn1C,4.41,90,90,–,–,60,88,< 50,–,90,–,–,0,40,20,LC90 (Aphis gossypii [1]): 22.3 ppm; mortality (Bemisia tabaci [18]): 90%
Cc1cc(-c2ccc(OC(F)(F)C(F)Cl)cc2)sc1-c1nc(-c2c(F)cccc2Cl)nn1C (stereo unspecified),< 0.5,90,60,< 1.79,< 1.6,90,< 3.1,90,–,90,< 0.1,< 1.6,–,–,–,mortality (Bemisia tabaci [18]): <50%; LC90 (Tetranychus urticae [10]): 2.07 ppm

# — ChEMBL document CHEMBL3044558, “Structure-activity relationship development of dihaloaryl triazole compounds as insecticides and acaricides. 1. Phenyl thiophen-2-yl triazoles” (2007)
